Screening results deposited in PubChem by several laboratories.
In the library only some 3% were active in any assay of this set; here they are far more common.
MEKK3 PB1 HTS: raises or lowers MEK5 binding to the human MEKK3 PB1 domain; 1.4% of 290,000 active; Q99759; bead-based flow cytometry, Alexa488-MEK5 binding to MEKK3; actives lie on both sides; 0 = blocked by unlabeled MEK5, 100 = vehicle; binding response (% of control), % at 10 µM;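 active = binding response more than 3 SD above or below the average of its plate-row segment, actives on both sides; inconclusive = wells at one plate position flagged as instrument error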;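 note: Alexa488 bead fluorescence after subtracting the streptavidin-only scavenger bead signal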
Apaf1 inhib: human Apaf-1 inhibition; reconstituted apoptosome caspase-3 activity, DEVD-Rh110 fluorescence; 0.71% of 330,000 active; inhibition, % at 20 µM; active = inhibition of at least 40% at 20 µM;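 note: plate controls were DMSO wells for no effect and DEVD-CHO caspase inhibitor wells for full effect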
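System: reconstituted apoptosome with Apaf-1, cytochrome c, caspase-9, procaspase-3, dATP; Signal: Rh110 fluorescence intensity; Schedule: 30 min compound preincubation, 50 min activation, room temperature; Reagent: cytochrome c trigger plus (Z-DEVD)2-Rh110 caspase-3 substrate.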
UCH37 inh: blocks the human deubiquitinase UCH37 | purified proteasome/UCH37, Ub-AMC cleavage fluorescence | Q9Y5K5 | inhibition, % (test concentration not listed) | 0.33% of 330,000 active;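 active = mean inhibition over replicate wells above about 20%, limit read from the data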;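 note: 0% = compound-free wells with enzyme and 100% = wells lacking proteasome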
Target sequence (Q9Y5K5 whole entry, looked up): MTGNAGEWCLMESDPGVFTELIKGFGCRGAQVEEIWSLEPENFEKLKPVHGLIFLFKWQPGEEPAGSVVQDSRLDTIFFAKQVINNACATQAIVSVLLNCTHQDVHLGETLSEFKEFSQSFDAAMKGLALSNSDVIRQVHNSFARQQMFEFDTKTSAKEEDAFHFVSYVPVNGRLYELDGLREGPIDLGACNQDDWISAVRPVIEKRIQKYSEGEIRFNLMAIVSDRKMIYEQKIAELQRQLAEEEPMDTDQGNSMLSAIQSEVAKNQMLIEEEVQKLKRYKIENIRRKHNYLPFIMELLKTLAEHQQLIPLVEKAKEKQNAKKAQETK
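Material: human UCH37 enzyme supplied as purified proteasome complex / Amount: 0.15 nM proteasome as dispensed / Buffer or medium: pH 7.4 Tris-HCl (50 mM) with ovalbumin, ATP-MgCl2, DTT / Times: preincubation 30 min, reaction 25 min, room temperature / Technique: AMC fluorescence from Ub-AMC cleavage, excitation 355 nm, emission 460 nm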
MEKK2mut PB1 HTS: signal of MEK5 binding to mutant human MEKK2 PB1 domain. bead flow cytometry, Alexa488-MEK5 binding to MEKK2 mutant. percent response, % at 10 µM. 0.35% of 290,000 active; in the data active = percent response above about 24%, passing the limit was not always enough
MEKK2 WT-MEK5: raises or lowers MEK5 binding to wildtype human MEKK2 PB1 domain | 1.1% of 290,000 active | AID 1531 | Q9Y2U5 | binding response (% of control), % at 10 µM | bead flow cytometry, Alexa488-MEK5 binding to MEKK2 WT; actives lie on both sides; in the data active = binding response below about 67% or above about 130%; inconclusive = no clear call, values can overlap the other calls; inactive = in between
UBC13 polyUb: blocks human UBC13 polyubiquitin chain formation; TR-FRET; inhibition, % at 20 µM; 0.47% of 330,000 active; in the data active = inhibition above about 45%, passing the limit was not always enough; inconclusive = no clear call, values can overlap the other calls
Target sequence (P61088 whole entry, looked up): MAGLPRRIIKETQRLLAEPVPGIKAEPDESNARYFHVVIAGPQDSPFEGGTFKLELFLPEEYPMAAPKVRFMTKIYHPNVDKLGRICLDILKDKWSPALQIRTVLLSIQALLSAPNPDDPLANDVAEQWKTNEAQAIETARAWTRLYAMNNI
Numbers without * were called inactive; i = inactive; u = inconclusive; x = no result given; [ ] = remark or other dose.

SMILES | MEKK3 PB1 HTS | Apaf1 inhib | UCH37 inh | MEKK2mut PB1 HTS | MEKK2 WT-MEK5 | UBC13 polyUb
CC(=Nc1ccc2c(c1)CCC2)c1c(O)n(C)c(=O)n(C)c1=O | 98 | 3 | 32* | 3 | 102 | 4
O=c1cccc2n1CC1CC2CN(c2ncnc3c2cnn3-c2ccc(Cl)cc2)C1 (stereo not given) | 106 | -1 | 1 | 2 | 107 | 9
COC(=O)C1=C(c2ccc(Cl)c(C(F)(F)F)c2)C[C@@H]2CC[C@H]1N2C(=O)NCCO | x | 0 | 33* | x | x | -1
CN1C(=O)/C(=C\c2ccc(N3CCCCC3)o2)C(=O)NC1=S | 100 | 6 | 22* | -1 | 98 | i
CC1Oc2cc3c(-c4c(O)cc(O)c5c(O)c6c(cc45)OC(C)C(C)C6=O)c(O)cc(O)c3c(O)c2C(=O)C1C (stereo not given) | 101 | 15 | 40* | 0 | 92 | -61
CCC(=Nc1ccc2c(c1)CCC2)c1c(O)n(C)c(=O)n(C)c1=O | 106 | 8 | 2 | 2 | 105 | 1
COc1cc(CN2CCNCC2)cc(OC)c1OC | 108 | -14 | -1 | 9 | 109 | -2
CCCCc1nc2ccccc2c(=O)n1-c1ccccc1[N+](=O)[O-] | 97 | 11 | 24* | 1 | 97 | 2
CC(C)C[C@H]1C(=O)N2CCC[C@H]2[C@]2(O)O[C@](NC(=O)[C@@H]3C=C4c5cccc6[nH]cc(c56)C[C@H]4N(C)C3)(C(C)C)C(=O)N12 | x | 91* | -11 | x | x | -90
Cc1cccc(N2C(=O)NC(=O)/C(=C/c3ccc([N+](=O)[O-])o3)C2=O)c1 | 97 | x | 21* | 0 | 95 | x
C[n+]1c(-c2ccccc2)cc(CCCCc2cc(-c3ccccc3)[n+](C)c(-c3ccccc3)c2)cc1-c1ccccc1 | 108 | 15 | -3 | 56* | 9.0*[inhibitor] | 33
CN1CCN(c2ccc(/C=C3\C(=O)NC(=S)N(c4cccc(Br)c4)C3=O)o2)CC1 | 85 | 11 | 21* | -6 | 85 | i
N=Cc1c(O)n(-c2ccccc2)c(=O)n(-c2ccccc2)c1=O | 87 | 9 | 4 | -12 | 90 | -1
O=C1N(c2ccccc2)C(c2cccnc2)N2CCCN12 (stereo not given) | 76 | 2 | 4 | -24 | 77 | 1
COc1ccc([C@@H](O)[C@@H](N)c2ccccc2)cc1 | x | -18 | 3 | x | x | 0
C[N+]1(C)[C@@H]2CC[C@H]1CC(OC(=O)[C@@H](CO)c1ccccc1)C2 (stereo not given in full) | 103 | 70* | 4 | 5 | 110 | 2
O=c1[nH]c(=O)n(CCc2ccccc2)c(O)c1C=NCc1ccc2c(c1)OCO2 | 102 | 3 | 5 | -2 | 100 | 9
Cc1ccccc1CCNCc1cc2cccc(C)c2[nH]c1=O | 107 | 1 | -9 | 8 | 121 | 8
CCCOC(=O)c1ccc(-[n+]2c(-c3ccccc3)cc(-c3ccccc3)cc2-c2ccccc2)cc1 | x | 47* | 3 | x | x | 27
CCOc1cc(C=C2C(=O)NC(=O)NC2=O)ccc1OS(=O)(=O)c1ccccc1 | 101 | 6 | 20* | 0 | 97 | -2
CC(C)N1C(=O)CC2(CC[N+](C)(CCOC(=O)C(O)(c3ccccc3)c3ccccc3)CC2)C1=O (stereo not given) | 105 | 7 | 4 | 7 | 111 | 4
FC(F)(F)c1cccc(N2CCNCC2)c1 | 113 | -4 | 5 | 6 | 116 | 6
CCCCCCCCCOc1ccc2[nH]cc(CCN)c2c1 | 114 | x | x | 34* | 252* | x
Nc1c(C(=O)NC2CCCC2)c2nc3ccccc3nc2n1CC1CCCO1 (stereo not given) | x | 94* | x | x | x | 12
Cc1cc(N(CCCl)CCCl)ccc1C=NNC(=O)c1ccco1 | x | x | -63 | x | x | x
SMILES | MEKK3 PB1 HTS | Apaf1 inhib | UCH37 inh | MEKK2mut PB1 HTS | MEKK2 WT-MEK5 | UBC13 polyUb
COC(=O)C1=CO[C@@H](C)[C@H]2CN3CC[C@]4(C(=O)Nc5ccccc54)[C@@H]3C[C@H]12 | 95 | -4 | 4 | -4 | -8.0* | 7
COc1nc(NC(C)C)nc(NC(C)C)n1 | 106 | -5 | 30* | 5 | 102 | 4
C[C@]1(O)CCC2C3CC[C@H]4C[C@@H](OC(=O)CNC(=O)CN)CC[C@]4(C)C3CC[C@@]21C (stereo not given in full) | x | 20 | 2 | x | x | 27
O=c1c2ccccc2nc(CNCc2ccco2)n1-c1ccc(F)cc1 | 99 | 9 | -1 | -1 | 97 | -8
COc1ccc(-n2c(Cc3cccc([N+](=O)[O-])c3)nc3ccccc3c2=O)cc1 | 92 | 3 | 3 | -2 | 96 | -5
COC(=O)C1=C(c2ccc(OC(F)(F)F)cc2)C[C@@H]2CC[C@H]1N2C(=O)NCCOc1ccccc1 | x | 25 | 3 | x | x | 21
O[C@H]1C2CCC1C(N1CCCCC1)CC2 (stereo not given in full) | 102 | 3 | 1 | 5 | 104 | -2
C[n+]1c2ccccc2nc2ccc(NCCO)cc21 | 85 | 94* | 19 | 0 | 95 | i
O=C1NC(=S)N(c2ccc(F)cc2)C(=O)/C1=C/c1ccco1 | 98 | 70* | x | 0 | 94 | u
CSc1ccc(CNC(C)C(O)c2ccccc2)cc1 (stereo not given) | 93 | -7 | 1 | 8 | 113 | 4
NC(C(=O)O)c1cc(=O)[nH]o1 (stereo not given) | x | -3 | 2 | x | x | -14
CC1CCN(S(=O)(=O)c2ccc(NN=C(C#N)C#N)cc2)CC1 | 99 | 21 | x | -3 | 96 | -26
Cn1c(O)c(C=NC2CCCCC2)c(=O)[nH]c1=S | 99 | -18 | 22* | -1 | 98 | 5
COC(=O)C1C=C2c3cccc4[nH]cc(c34)CC2N(C)C1 (stereo not given) | 71 | 56* | x | -29 | 68 | -57
Clc1ccc(CO/N=C(\Cn2ccnc2)c2ccc(Cl)cc2Cl)c(Cl)c1 | 104 | 36 | x | 6 | 121 | 51*
CCCCCCn1c(O)c(C=Nc2ccccc2N2CCOCC2)c(=O)[nH]c1=S | 101 | 16 | -9 | 24 | 29* | -2
CN1/C(=C\C=C\C2=[N+](C)c3ccc4ccccc4c3C2(C)C)C(C)(C)c2ccccc21 | 89 | 90* | x | -21 | x | -156
CCCCOc1ccc(CC2C(=O)N(C)C(=O)N(C)C2=O)cc1 | 99 | 11 | 29* | -2 | 101 | -26
CCc1nc2ccccc2c(=O)n1-c1ccccc1[N+](=O)[O-] | 102 | -8 | 1 | 11 | 106 | 9
O=P(Oc1ccc(Cl)cc1)(N1CC1)N1CC1 | x | x | 2 | x | x | x
C=CCn1c(O)c(C=Nc2c(C)n(C)n(-c3ccccc3)c2=O)c(=O)[nH]c1=O | 94 | -13 | 20* | -2 | 92 | 2
